# In ChEMBL document CHEMBL1629660, “Pharmacodynamics of tigecycline against phenotypically diverse Staphylococcus aureus isolates in a murine thigh model” (Antimicrob Agents Chemother, 2009):
# Tests used:
# [1] = r2 for fT>MIC in community acquired methicillin-resistant Staphylococcus aureus isolate 147-infected neutropenic ICR mouse
# [2] = Protein binding in methicillin-sensitive Staphylococcus aureus ATCC 29213-infected neutropenic ICR mouse serum at 50 mg/kg, sc by HPLC; type: ADME, organism-based; parameters: dose 50 mg/kg, route subcutaneous; settings: read-out: PB (converted)
# [3] = Elimination half life in neutropenic ICR mouse infected with methicillin-sensitive Staphylococcus aureus ATCC 29213 at 12.5 mg/kg, sc by HPLC; type: ADME, organism-based; parameters: dose 12.5 mg/kg, route subcutaneous; settings: in vivo, read-out: beta t1/2 (converted)
# How it was run: (§1)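 Neutropenic female ICR mice (cyclophosphamide 150 and 100 mg/kg ip, 4 days and 1 day before inoculation), both thighs inoculated im with ~10^7 CFU/ml of ATCC 29213. Single sc doses of 50, 25, 12.5 or 6.25 mg/kg. Cardiac blood taken from groups of six at 8–12 times over 0.5–24 h. Serum measured by HPLC (linear 0.05–5 µg/ml). Two-compartment fit by nonlinear least squares; AUC by trapezoidal rule.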
# Serum = assay: fAUC in serum of methicillin-sensitive Staphylococcus aureus ATCC 29213-infected neutropenic ICR mouse at 1.56 to 400 mg/kg, sc by HPLC; type: ADME, organism-based; parameters: dose 1.56-400 mg/kg, route subcutaneous; settings: in vivo
# Staphylococcus aureus [4] = assay: Antimicrobial activity against community acquired methicillin-resistant Staphylococcus aureus isolate 156 infected in immunocompetent ICR mouse assessed as reduction in bacterial load at […] after 24 hrs; type: functional
# How it was run: (§2)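 Non-neutropenic ICR mice (no cyclophosphamide). Each thigh inoculated im with 0.1 ml of ~10^8 CFU/ml. Tigecycline given sc once daily at 1.56, 3.13, 6.25 or 12.5 mg/kg starting 2 h post-infection, 3 mice/group. Thighs harvested at 24 h, homogenized, plated on blood agar; log10 CFU change vs 0-h controls.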
# Staphylococcus aureus [5] = assay: Antimicrobial activity against community acquired methicillin-resistant Staphylococcus aureus isolate 156 infected in immunocompetent ICR mouse assessed as reduction in bacterial load at 1.56 […] after 24 hrs; type: functional
# How it was run: as §2
# [6] = Tmax in neutropenic ICR mouse infected with Staphylococcus aureus ATCC 29213 at 50 mg/kg, sc by HPLC; type: ADME, organism-based; parameters: dose 50 mg/kg, route subcutaneous; settings: in vivo
# How it was run: as §1
# [7] = Cmax in neutropenic ICR mouse infected with Staphylococcus aureus ATCC 29213 at 12.5 mg/kg, sc by HPLC; type: ADME, organism-based; parameters: dose 12.5 mg/kg, route subcutaneous; settings: in vivo
# How it was run: as §1
# Staphylococcus aureus [8] = assay: Antimicrobial activity against community acquired methicillin-resistant Staphylococcus aureus isolate 147 infected in neutropenic ICR mouse assessed as change in bacterial load after 24 hrs; type: functional
# How it was run: (§3)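 Female ICR mice (~25 g) made neutropenic with cyclophosphamide 150 and 100 mg/kg ip, 4 and 1 days before infection. Each thigh inoculated im with 0.1 ml of ~10^7 CFU/ml from an overnight subculture. Tigecycline sc (0.2 ml) given 2 h later as single or multiple doses of 1.56–50 mg/kg, 1.56–400 mg/kg/day, 3 mice/group. Saline-injected controls. Thighs harvested at 24 h, homogenized in saline, plated on blood agar; log10 CFU change vs 0-h controls.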
# [9] = fAUC/MIC in methicillin-sensitive Staphylococcus aureus ATCC 25923-infected neutropenic ICR mouse at 50% effective exposure index; type: functional
# [10] = fAUC/MIC in community acquired methicillin-resistant Staphylococcus aureus isolate 144-infected neutropenic ICR mouse at 50% effective exposure index; type: functional
# How it was run: (§4)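 Single-dose serum PK in infected neutropenic mice (sc 6.25–50 mg/kg; HPLC; two-compartment fit; AUC by trapezoidal rule; lower doses simulated). Free fraction from ultrafiltration of spiked mouse serum, in triplicate. Free exposures divided by modal MIC and plotted against 24-h log10 CFU change with a sigmoidal Emax model; EI50, EI80 and stasis values read from the fitted curves.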
# Staphylococcus aureus [11] = assay: Antimicrobial activity against community acquired methicillin-resistant Staphylococcus aureus isolate 156 infected in immunocompetent ICR mouse assessed as reduction in bacterial load at […] after 24 hrs; type: functional
# How it was run: as §2
# [12] = r2 for fT>MIC in hospital-acquired methicillin-resistant Staphylococcus aureus isolate 56-infected neutropenic ICR mouse
# [13] = Elimination half life in neutropenic ICR mouse infected with methicillin-sensitive Staphylococcus aureus ATCC 29213 at 6.25 mg/kg, sc by HPLC; type: ADME, organism-based; parameters: dose 6.25 mg/kg, route subcutaneous; settings: in vivo, read-out: beta t1/2 (converted)
# How it was run: as §1
# [14] = r2 for fCmax/MIC in community acquired methicillin-resistant Staphylococcus aureus isolate 156-infected neutropenic ICR mouse
# [15] = fAUC/MIC in hospital-acquired methicillin-resistant Staphylococcus aureus isolate 56-infected neutropenic ICR mouse at stasis dose; type: functional
# How it was run: as §4
# Staphylococcus aureus [16] = assay: Antimicrobial activity against Community-acquired methicillin-resistant Staphylococcus aureus isolate 156 by broth microdilution method; type: functional
# How it was run: (§5)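 Tigecycline MIC by CLSI broth microdilution, run in triplicate; modal MIC reported. Isolates stored at –80°C in double-strength skim milk and subcultured twice on Trypticase soy agar with 5% sheep blood before use.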
# [17] = Protein binding in methicillin-sensitive Staphylococcus aureus ATCC 29213-infected neutropenic ICR mouse serum at 12 µg/ml by HPLC; settings: read-out: PB (converted)
# Staphylococcus aureus [18] = assay: Antimicrobial activity against community acquired methicillin-resistant Staphylococcus aureus isolate 156 infected in neutropenic ICR mouse assessed as change in bacterial load at 6.25 […] after 24 hrs; type: functional
# How it was run: as §3
# [19] = fAUC/MIC in community acquired methicillin-resistant Staphylococcus aureus isolate 147-infected neutropenic ICR mouse at stasis dose; type: functional
# How it was run: as §4
# [20] = r2 for fAUC/MIC in methicillin-sensitive Staphylococcus aureus ATCC 25923-infected neutropenic ICR mouse
# Staphylococcus aureus [21] = assay: Antimicrobial activity against Hospital-acquired methicillin-resistant Staphylococcus aureus isolate 56 by broth microdilution method; type: functional
# How it was run: as §5
# [22] = AUC (0 to 24 hrs) in neutropenic ICR mouse infected with Staphylococcus aureus ATCC 29213 at 12.5 mg/kg, sc by HPLC; type: ADME, organism-based; parameters: time < 24 hr, dose 12.5 mg/kg, route subcutaneous; settings: plasma
# How it was run: as §1
# [23] = Tmax in neutropenic ICR mouse infected with Staphylococcus aureus ATCC 29213 at 12.5 mg/kg, sc by HPLC; type: ADME, organism-based; parameters: dose 12.5 mg/kg, route subcutaneous; settings: in vivo
# How it was run: as §1
# [24] = Cmax in neutropenic ICR mouse infected with Staphylococcus aureus ATCC 29213 at 50 mg/kg, sc by HPLC; type: ADME, organism-based; parameters: dose 50 mg/kg, route subcutaneous; settings: in vivo
# How it was run: as §1
# Staphylococcus aureus [25] = assay: Antimicrobial activity against hospital-acquired methicillin-resistant Staphylococcus aureus isolate 56 infected in neutropenic ICR mouse assessed as decrease in bacterial density at 1.56 to 400 mg/kg, sc after 24 hrs; type: functional; settings: dose mg/kg 1.56-400; route subcutaneous
# How it was run: as §3
# [26] = fAUC/MIC in hospital-acquired methicillin-resistant Staphylococcus aureus isolate 56-infected neutropenic ICR mouse at 50% effective exposure index; type: functional
# How it was run: as §4
# [27] = r2 for fCmax/MIC in methicillin-sensitive Staphylococcus aureus ATCC 25923-infected neutropenic ICR mouse
# [28] = r2 for fT>MIC in hospital-acquired methicillin-resistant Staphylococcus aureus isolate 152-infected neutropenic ICR mouse
smiles,measurement,setting,value
CN(C)c1cc(NC(=O)CNC(C)(C)C)c(O)c2c1C[C@H]1C[C@H]3[C@H](N(C)C)C(O)=C(C(N)=O)C(=O)[C@@]3(O)C(O)=C1C2=O [TIGECYCLINE],r2,[1],0.483%
same,fraction unbound,[2],0.071
same,half-life,[3],10.1 h
same,fAUC,Serum,200 ng·h/mL
same,log10cfu,Staphylococcus aureus [4],1.9
same,log10cfu,Staphylococcus aureus [5],1.6
same,Tmax,[6],0.74 h
same,Cmax,[7],2380 ng/mL
same,log10CFU/ml,Staphylococcus aureus [8],1.8
same,fAUC/MIC,[9],5
same,fAUC/MIC,[10],2.2
same,log10cfu,Staphylococcus aureus [11],1.8
same,r2,[12],0.341%
same,half-life,[13],10.5 h
same,r2,[14],0.88
same,fAUC/MIC,[15],2.5
same,MIC,Staphylococcus aureus [16],0.125 µg/mL
same,fraction unbound,[17],0.08
same,log10CFU/ml,Staphylococcus aureus [18],0.1
same,fAUC/MIC,[19],1.7
same,r2,[20],0.877
same,MIC,Staphylococcus aureus [21],0.5 µg/mL
same,AUC(0-t) at 24 h,[22],9100 ng·h/mL
same,Tmax,[23],0.45 h
same,Cmax,[24],12200 ng/mL
same,CFU,Staphylococcus aureus [25],1.5
same,fAUC/MIC,[26],2.5
same,r2,[27],0.508
same,r2,[28],0.511%
